Assay results as given in ChEMBL document CHEMBL4411287, “Discovery and optimization of a series of 3-substituted indazole derivatives as multi-target kinase inhibitors for the treatment of lung squamous cell carcinoma” (Eur J Med Chem, 2019).
Active and inactive are the calls of the source. The calls are words filed in the database; no cut-off is given here.

Key:
[1] = system: T1, Discoidin domain-containing receptor 2 (Homo sapiens), Q16832 [I638F]; assay: Inhibition of DDR2 I638F mutant in human NCI-H2286 cells assessed as decrease in AKT phosphorylation at […] after 2 hrs by Western blot analysis; format: cell-based
T1 sequence (whole entry): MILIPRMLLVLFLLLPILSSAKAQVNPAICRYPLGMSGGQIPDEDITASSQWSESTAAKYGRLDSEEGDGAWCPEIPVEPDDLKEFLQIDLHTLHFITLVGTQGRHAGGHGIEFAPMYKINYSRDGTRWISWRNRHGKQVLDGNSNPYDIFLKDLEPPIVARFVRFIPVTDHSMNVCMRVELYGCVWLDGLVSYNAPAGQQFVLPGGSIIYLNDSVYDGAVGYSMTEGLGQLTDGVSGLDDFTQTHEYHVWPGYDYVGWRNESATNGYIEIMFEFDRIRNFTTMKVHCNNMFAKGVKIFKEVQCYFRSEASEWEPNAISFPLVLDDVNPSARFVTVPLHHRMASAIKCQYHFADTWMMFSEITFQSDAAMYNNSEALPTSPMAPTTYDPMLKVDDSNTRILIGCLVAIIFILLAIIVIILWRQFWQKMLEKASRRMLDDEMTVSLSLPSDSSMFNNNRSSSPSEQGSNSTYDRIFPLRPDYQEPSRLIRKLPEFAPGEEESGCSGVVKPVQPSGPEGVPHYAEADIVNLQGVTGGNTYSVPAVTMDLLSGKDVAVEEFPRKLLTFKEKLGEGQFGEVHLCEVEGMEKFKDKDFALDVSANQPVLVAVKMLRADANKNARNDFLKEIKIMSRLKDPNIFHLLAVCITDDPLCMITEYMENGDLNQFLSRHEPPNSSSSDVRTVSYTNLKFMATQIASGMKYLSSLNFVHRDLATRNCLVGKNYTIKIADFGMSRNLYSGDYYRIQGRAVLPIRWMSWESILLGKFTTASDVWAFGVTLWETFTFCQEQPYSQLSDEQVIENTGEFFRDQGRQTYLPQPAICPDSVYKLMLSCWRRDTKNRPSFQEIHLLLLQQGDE
Method in brief: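 NCI-H2286 cells exposed to compound for 2 h at 37 °C and lysed in SDS sample buffer. Lysates run on 10% SDS-PAGE and blotted to nitrocellulose. Membranes probed for phospho- and total DDR2, ERK and Akt, with GAPDH as loading control, and detected by HRP secondary antibody and enhanced chemiluminescence.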

[2] = biological target: Angiopoietin-1 receptor (Homo sapiens) (UniProt Q02763); assay: Inhibition of Tie-2 (unknown origin) at 1000 nM relative to control
Method in brief: (§1)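 ELISA with purified recombinant kinase on plates precoated with poly(Glu,Tyr) 4:1 at 20 µg/mL. ATP 10 µM in HEPES pH 7.4 buffer with MgCl2, MnCl2, Na3VO4 and DTT. Run 60 min at 37 °C. Detected with anti-phosphotyrosine PY99, HRP secondary antibody and o-phenylenediamine, read at 490 nm. Inhibition % = [1 − A490/A490 control]×100. 1% DMSO as negative control.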

[3] = biological target: Fibroblast growth factor receptor 4 (Homo sapiens) (UniProt P22455); assay: Inhibition of FGFR4 (unknown origin) at 100 nM relative to control
Method in brief: (§2)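 Purified recombinant kinase domains run in ELISA on precoated poly(Glu,Tyr) 4:1 (20 µg/mL) with 10 µM ATP in 50 mM HEPES pH 7.4, 50 mM MgCl2, 0.5 mM MnCl2, 0.2 mM Na3VO4, 1 mM DTT; 1% DMSO control; 60 min at 37 °C. Phosphotyrosine read by PY99 antibody, HRP anti-mouse IgG, OPD/H2O2 at 490 nm; inhibition = [1−A490/A490control]×100%; two separate experiments.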

[4] = biological target: Cyclin-dependent kinase 6 (Homo sapiens) (UniProt Q00534); assay: Inhibition of CDK6 (unknown origin) at 1000 nM relative to control
[5] = biological target: Tyrosine-protein kinase ABL1 (Homo sapiens) (UniProt P00519); assay: Inhibition of ABL (unknown origin) at 10 nM relative to control
[6] = biological target: Insulin-like growth factor 1 receptor (Homo sapiens) (UniProt P08069); assay: Inhibition of IGF1R (unknown origin) at 1000 nM relative to control; method in brief: as §2
[7] = biological target: Ephrin type-A receptor 2 (Homo sapiens) (UniProt P29317); assay: Inhibition of EPH-A2 (unknown origin) at 10 nM relative to control; method in brief: as §2
[8] = biological target: Vascular endothelial growth factor receptor 1 (Homo sapiens) (UniProt P17948); assay: Inhibition of VEGFR1 (unknown origin) at 10 nM relative to control; method in brief: as §1
[9] = biological target: Fibroblast growth factor receptor 2 (Homo sapiens) (UniProt P21802); assay: Inhibition of FGFR2 (unknown origin) at 1000 nM relative to control; method in brief: as §2
[10] = biological target: Tyrosine-protein kinase receptor UFO (Homo sapiens) (UniProt P30530); assay: Inhibition of AXL (unknown origin) at 1000 nM relative to control
[11] = biological target: Receptor-type tyrosine-protein kinase FLT3 (Homo sapiens) (UniProt P36888); assay: Inhibition of FLT-3 (unknown origin) at 1000 nM relative to control; method in brief: as §2
[12] = Permeability in human Caco2 cells at 5 uM after 120 mins by LC-MS/MS analysis relative to control; format: ADME, cell-based; details: Caco-2, read-out: Fabs
Method in brief: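 Caco-2 (C2BBe1) monolayers grown confluent on collagen-coated transwell membranes. Buffer is HBSS with 10 mM HEPES at pH 7.4 and pH 6.8. Compound 5 µM added to the apical or basolateral side; duplicate samples taken at 120 min and analysed by LC-MS/MS. Results given as Papp A→B and B→A and efflux ratio B→A/A→B.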

[13] = biological target: Fibroblast growth factor receptor 2 (Homo sapiens) (UniProt P21802); assay: Inhibition of FGFR2 in human SNU-16 cells assessed as decrease in ERK phosphorylation at 25 to 200 nM after 2 hrs by Western blot analysis; format: cell-based
Method in brief: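 SNU-16 cells exposed to compound for 2 h at 37 °C, lysed in 1× SDS sample buffer, resolved by 10% SDS-PAGE and blotted to nitrocellulose; probed for phospho-FGFR, FGFR2, phospho-ERK, ERK and GAPDH, then HRP anti-rabbit or anti-mouse IgG; enhanced chemiluminescence detection.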

[14] = biological target: Vascular endothelial growth factor receptor 2 (Homo sapiens) (UniProt P35968); assay: Inhibition of VEGFR2 (unknown origin) at 100 nM relative to control; method in brief: as §1
[15] = biological target: Macrophage colony-stimulating factor 1 receptor (Homo sapiens) (UniProt P07333); assay: Inhibition of CSF-1R (unknown origin) at 100 nM relative to control
[16] = biological target: Vascular endothelial growth factor receptor 2 (Homo sapiens) (UniProt P35968); assay: Inhibition of VEGFR2 (unknown origin) at 1000 nM relative to control; method in brief: as §1
[17] = biological target: Receptor tyrosine-protein kinase erbB-2 (Homo sapiens) (UniProt P04626); assay: Inhibition of ErbB2 (unknown origin) at 1000 nM relative to control; method in brief: as §2
[18] = biological target: Platelet-derived growth factor receptor alpha (Homo sapiens) (UniProt P16234); assay: Inhibition of PDGFR-alpha (unknown origin) at 1000 nM relative to control; method in brief: as §2

Sequence of Vascular endothelial growth factor receptor 2 (Homo sapiens) (P35968 whole entry): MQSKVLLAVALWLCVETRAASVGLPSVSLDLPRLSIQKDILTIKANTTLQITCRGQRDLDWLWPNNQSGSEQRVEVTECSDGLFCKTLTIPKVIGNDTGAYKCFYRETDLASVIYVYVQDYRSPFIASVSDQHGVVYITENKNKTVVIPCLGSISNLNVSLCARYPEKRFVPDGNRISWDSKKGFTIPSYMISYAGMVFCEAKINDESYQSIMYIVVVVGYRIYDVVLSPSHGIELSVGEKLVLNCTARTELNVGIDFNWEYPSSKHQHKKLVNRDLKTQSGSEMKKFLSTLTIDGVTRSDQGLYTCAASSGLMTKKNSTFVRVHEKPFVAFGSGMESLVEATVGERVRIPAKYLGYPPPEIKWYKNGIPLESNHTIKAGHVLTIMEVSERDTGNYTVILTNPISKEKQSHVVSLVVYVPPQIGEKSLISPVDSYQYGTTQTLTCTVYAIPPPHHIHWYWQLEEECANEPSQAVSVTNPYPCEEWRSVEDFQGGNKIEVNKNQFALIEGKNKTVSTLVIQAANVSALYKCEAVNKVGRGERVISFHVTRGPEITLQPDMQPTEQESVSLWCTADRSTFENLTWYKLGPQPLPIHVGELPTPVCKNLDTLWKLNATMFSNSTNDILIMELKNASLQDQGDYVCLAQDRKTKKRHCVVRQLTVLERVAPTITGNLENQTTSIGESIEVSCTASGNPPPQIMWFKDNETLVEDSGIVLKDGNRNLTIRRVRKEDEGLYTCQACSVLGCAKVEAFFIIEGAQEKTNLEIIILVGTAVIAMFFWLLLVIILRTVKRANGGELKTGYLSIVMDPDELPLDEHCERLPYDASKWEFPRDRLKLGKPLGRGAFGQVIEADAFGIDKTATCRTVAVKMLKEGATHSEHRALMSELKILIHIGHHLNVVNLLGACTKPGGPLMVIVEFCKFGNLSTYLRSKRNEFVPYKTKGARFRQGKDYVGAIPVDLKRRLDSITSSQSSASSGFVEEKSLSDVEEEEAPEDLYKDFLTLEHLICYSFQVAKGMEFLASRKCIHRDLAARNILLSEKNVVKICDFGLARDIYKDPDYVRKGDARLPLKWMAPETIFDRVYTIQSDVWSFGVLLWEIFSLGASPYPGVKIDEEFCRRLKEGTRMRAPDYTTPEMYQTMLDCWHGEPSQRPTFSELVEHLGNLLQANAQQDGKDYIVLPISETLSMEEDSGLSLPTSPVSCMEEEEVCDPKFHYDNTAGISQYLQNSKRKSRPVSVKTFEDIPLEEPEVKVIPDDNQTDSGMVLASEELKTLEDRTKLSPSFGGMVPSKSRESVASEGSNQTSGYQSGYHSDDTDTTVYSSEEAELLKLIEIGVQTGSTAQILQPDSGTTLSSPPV
Sequence of Fibroblast growth factor receptor 2 (Homo sapiens) (P21802 22-821 limits assumed): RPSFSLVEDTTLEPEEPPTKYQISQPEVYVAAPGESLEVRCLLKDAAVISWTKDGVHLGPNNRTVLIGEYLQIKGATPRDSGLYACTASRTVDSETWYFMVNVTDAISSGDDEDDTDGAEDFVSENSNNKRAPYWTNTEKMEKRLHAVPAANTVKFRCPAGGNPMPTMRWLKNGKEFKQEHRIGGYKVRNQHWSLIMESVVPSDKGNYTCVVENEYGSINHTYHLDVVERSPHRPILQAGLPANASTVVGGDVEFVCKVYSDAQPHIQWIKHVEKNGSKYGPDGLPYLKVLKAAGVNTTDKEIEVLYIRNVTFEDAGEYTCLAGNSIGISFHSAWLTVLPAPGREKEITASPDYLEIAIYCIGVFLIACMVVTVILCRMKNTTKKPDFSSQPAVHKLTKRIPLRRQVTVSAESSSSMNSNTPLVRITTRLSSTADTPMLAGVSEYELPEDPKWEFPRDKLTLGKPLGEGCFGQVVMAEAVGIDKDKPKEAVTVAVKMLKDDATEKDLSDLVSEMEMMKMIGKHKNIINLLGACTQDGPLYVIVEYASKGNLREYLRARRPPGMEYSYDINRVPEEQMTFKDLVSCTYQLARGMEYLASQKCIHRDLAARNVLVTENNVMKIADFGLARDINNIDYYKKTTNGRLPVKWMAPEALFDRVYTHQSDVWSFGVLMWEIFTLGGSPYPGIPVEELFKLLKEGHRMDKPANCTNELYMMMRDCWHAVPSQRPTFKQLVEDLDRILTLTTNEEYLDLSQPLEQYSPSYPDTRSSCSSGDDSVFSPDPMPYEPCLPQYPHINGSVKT
Sequence of Cyclin-dependent kinase 6 (Homo sapiens) (Q00534 whole entry): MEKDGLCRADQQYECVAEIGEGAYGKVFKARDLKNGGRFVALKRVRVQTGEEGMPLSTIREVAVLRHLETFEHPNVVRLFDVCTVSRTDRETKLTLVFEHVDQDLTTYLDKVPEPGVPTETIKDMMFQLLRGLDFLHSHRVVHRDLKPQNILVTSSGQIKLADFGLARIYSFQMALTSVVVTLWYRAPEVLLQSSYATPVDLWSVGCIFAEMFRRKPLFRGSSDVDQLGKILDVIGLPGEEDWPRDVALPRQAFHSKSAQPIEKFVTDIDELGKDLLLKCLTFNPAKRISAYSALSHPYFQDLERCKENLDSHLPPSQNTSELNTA
Sequence of Tyrosine-protein kinase receptor UFO (Homo sapiens) (P30530 whole entry): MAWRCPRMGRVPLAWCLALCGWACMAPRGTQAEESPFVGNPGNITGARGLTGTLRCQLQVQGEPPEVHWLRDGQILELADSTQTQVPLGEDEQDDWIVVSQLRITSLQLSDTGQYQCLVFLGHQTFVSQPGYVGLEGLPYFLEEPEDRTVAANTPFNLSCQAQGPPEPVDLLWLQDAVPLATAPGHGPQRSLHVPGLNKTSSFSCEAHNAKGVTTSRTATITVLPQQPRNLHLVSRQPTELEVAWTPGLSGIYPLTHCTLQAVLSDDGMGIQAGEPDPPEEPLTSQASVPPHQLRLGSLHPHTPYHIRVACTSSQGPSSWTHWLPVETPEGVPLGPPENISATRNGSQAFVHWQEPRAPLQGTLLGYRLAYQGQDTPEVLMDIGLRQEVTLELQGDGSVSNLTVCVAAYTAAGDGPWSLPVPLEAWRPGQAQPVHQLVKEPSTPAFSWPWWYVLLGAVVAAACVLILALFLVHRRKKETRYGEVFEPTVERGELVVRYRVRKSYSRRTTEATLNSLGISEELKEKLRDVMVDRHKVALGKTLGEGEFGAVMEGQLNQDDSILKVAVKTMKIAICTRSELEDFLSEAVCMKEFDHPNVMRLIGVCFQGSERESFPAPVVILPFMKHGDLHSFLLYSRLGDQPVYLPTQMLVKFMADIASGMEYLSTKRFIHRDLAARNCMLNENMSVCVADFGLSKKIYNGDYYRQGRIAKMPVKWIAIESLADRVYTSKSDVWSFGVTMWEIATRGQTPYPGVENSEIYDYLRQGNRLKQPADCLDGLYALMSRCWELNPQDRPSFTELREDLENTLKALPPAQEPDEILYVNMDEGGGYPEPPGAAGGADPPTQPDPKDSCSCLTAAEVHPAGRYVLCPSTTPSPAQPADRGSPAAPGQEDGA
Sequence of Ephrin type-A receptor 2 (Homo sapiens) (P29317 whole entry): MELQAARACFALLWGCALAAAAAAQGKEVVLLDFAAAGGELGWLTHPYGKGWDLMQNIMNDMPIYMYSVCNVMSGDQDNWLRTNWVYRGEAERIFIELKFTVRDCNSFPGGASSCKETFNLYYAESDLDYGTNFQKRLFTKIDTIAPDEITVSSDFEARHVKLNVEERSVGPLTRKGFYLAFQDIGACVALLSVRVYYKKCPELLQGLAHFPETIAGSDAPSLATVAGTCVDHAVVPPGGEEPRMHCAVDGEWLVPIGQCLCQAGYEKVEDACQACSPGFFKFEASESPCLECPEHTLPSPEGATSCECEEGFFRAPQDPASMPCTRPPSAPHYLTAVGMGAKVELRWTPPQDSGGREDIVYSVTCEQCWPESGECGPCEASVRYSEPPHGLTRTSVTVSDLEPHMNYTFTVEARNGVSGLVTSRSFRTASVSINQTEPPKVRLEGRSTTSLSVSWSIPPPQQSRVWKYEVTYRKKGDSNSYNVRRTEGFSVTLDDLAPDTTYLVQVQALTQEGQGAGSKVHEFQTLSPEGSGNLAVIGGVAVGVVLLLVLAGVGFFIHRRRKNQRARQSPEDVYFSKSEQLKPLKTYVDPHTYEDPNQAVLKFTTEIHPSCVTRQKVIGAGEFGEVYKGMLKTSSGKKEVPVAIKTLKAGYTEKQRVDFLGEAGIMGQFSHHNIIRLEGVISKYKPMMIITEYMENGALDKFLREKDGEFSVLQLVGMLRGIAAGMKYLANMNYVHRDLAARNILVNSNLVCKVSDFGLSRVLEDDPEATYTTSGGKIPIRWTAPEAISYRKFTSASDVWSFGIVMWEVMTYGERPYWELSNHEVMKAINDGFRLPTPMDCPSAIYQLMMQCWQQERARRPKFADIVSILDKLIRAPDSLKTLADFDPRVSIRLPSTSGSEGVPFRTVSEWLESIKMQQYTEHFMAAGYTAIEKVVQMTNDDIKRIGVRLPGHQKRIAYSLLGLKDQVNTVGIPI

- inhibition [1]: Active
- inhibition [2]: 83.6%
- inhibition [3]: 27.2%
- inhibition [4]: 5.9%
- inhibition [5]: 22%
- inhibition [6]: 5.5%
- inhibition [7]: 86.6%
- inhibition [8]: 25.8%
- inhibition [9]: 100%
- inhibition [10]: 99.8%
- inhibition [11]: 86.2%
- Fa at 2 h, 5 µM [12]: 48.6%
- inhibition [13]: Active
- inhibition [14]: 99.2%
- inhibition [15]: 83.4%
- inhibition [16]: 100%
- inhibition [17]: 0%
- inhibition [18]: 100%
SMILES: Cc1ccc(C(=O)Nc2cccc(C(F)(F)F)c2)cc1-c1ccc2c(-c3cnn(C4CC4)c3)n[nH]c2c1
